The nature of data set [1]: Cmax in mouse at 10 mg/kg, po. To be noted: in vivo.
Data set [2] in a line: Tmax in mouse at 10 mg/kg, po. To be noted: in vivo.
The target in data set [3] is T1, Glucagon-like peptide 1 receptor (Homo sapiens, UniProt P43220). Nature of the data set: Positive allosteric modulator activity at human GLP-1R expressed in PSC-HEK293 cells in presence of EC20 level of GLP1(9-36)NH2 incubated for 30 mins by HTRF cAMP assay relative to control. It counts as functional, cell-based. Put shortly:
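Thaw-and-use PSC-HEK293 cells stably expressing human GLP-1R, 2000 cells/well in HBSS/20 mM HEPES/0.1% BSA with 2 mM IBMX. Enhancer format: compound dose-response plus fixed EC20 GLP1(9-36)NH2. Shift format: GLP1(9-36)NH2 dose-response plus 10 or 3 μM compound. 30 min at room temperature. HTRF cAMP read after 1 h lysis (665/620 nm). EC50 from a 4-parameter logistic fit.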

Data set [4] deals with T2, Glucagon-like peptide 1 receptor (Mus musculus, UniProt O35659).
T2 sequence (O35659 whole entry): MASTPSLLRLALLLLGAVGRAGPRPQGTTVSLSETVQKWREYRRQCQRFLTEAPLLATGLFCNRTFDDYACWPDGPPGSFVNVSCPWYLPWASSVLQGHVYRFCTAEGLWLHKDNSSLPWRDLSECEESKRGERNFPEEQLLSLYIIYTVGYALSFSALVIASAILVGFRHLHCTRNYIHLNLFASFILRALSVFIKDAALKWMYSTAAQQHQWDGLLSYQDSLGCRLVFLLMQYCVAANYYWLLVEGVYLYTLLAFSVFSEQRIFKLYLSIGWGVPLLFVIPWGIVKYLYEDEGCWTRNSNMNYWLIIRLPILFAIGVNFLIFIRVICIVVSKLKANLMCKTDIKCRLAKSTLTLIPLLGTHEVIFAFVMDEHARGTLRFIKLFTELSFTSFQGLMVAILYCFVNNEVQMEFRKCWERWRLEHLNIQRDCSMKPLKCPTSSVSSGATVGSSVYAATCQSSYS
Nature of the data set: Positive allosteric modulator activity at mouse GLP-1R expressed in PSC-HEK293 cells in presence of EC20 level of GLP1(9-36)NH2 incubated for 30 mins by HTRF cAMP assay. It counts as functional, cell-based.

Data set [5] addresses T3, Glucagon-like peptide 1 receptor (Mus musculus) (UniProt O35659).
T3 sequence (whole entry): T2 sequence (O35659 whole entry)
As to the kind of experiment: Positive allosteric modulator activity at mouse GLP-1R expressed in PSC-HEK293 cells in presence of EC20 level of GLP1(9-36)NH2 incubated for 30 mins by HTRF cAMP assay relative to control. Type of data set: functional, cell-based. (In general: Time-resolved FRET reads energy transfer from a long-lived donor to a nearby acceptor.)

In data set [6] the target is T1, Glucagon-like peptide 1 receptor. Nature of the data set: Positive allosteric modulator activity at human GLP-1R expressed in PSC-HEK293 cells assessed as potentiation of GLP1(9-36)NH2-induced cAMP accumulation by measuring shift in EC50 of endogenous GLP1(9-36)NH2 at 10 uM incubated for 30 mins by HTRF cAMP assay relative to control. It counts as functional, cell-based. Put shortly: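 Thawed frozen PSC-HEK293 cells stably expressing human GLP-1R, 2000 cells/well in HBSS/20 mM HEPES/0.1% BSA with 2 mM IBMX. Shift format: GLP1(9-36)NH2 dose-response with compound fixed at 10 or 3 µM; 30 min room temperature; cAMP by HTRF (665/620 nm ratio) after 1 h with lysis reagents; 4-parameter logistic fit; EC50 shift factor derived.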
A general note: Cyclic AMP is a second messenger, typically raised through Gs and lowered through Gi signalling.

Data set [7] has as its target Sodium channel protein type 5 subunit alpha (Homo sapiens, UniProt Q14524). As to the kind of experiment: Effect on Nav1.5 (unknown origin).
Data set [8] addresses T1, Glucagon-like peptide 1 receptor. Nature of the data set: Displacement of radioactive labeled GLP-1(7-36)NH2 from human GLP-1R by radioactive ligand binding assay.
A short description of data set [9]: Agonist activity at KATP channel (unknown origin). Also noted: species or system Homo sapiens.
Data set [10] addresses T1, Glucagon-like peptide 1 receptor. Nature of the data set: Positive allosteric modulator activity at GLP-1R in human 1.1B4 cells in presence of EC20 level of GLP1(9-36)NH2 incubated for 30 mins by HTRF cAMP assay. It counts as functional, cell-based. In a few lines:
(§1)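 Human pancreatic β-cell line 1.1B4, 20,000 cells/well cultured overnight, washed twice; compound concentration-response with fixed 10 nM GLP1(9-36)NH2, 30 min. cAMP by HTRF 665/620 ratio, normalised to buffer (1x HBSS, 0.1% BSA, 1 mM IBMX; 0%) and GLP-1(7-36)NH2 (100%); 4-parameter logistic fit.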

For data set [11], the target named is T3, Glucagon-like peptide 1 receptor (Mus musculus). Nature of the data set: Positive allosteric modulator activity at GLP-1R in mouse MIN6-c4 cells assessed as effect on glucose-mediated increase in intracellular Ca2+ level by FLIPR assay relative to control. It counts as functional, cell-based.
A short description of data set [12]: Stability in GSH assay. Type of data set: physicochemical.
Data set [13] concerns the target T1, Glucagon-like peptide 1 receptor. As to the kind of experiment: Positive allosteric modulator activity at human GLP-1R expressed in PSC-HEK293 cells in presence of EC20 level of GLP1(9-36)NH2 incubated for 30 mins by HTRF cAMP assay. Type of data set: functional, cell-based. In a few lines: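 Thaw-and-use PSC-HEK293 cells stably expressing human GLP-1R, 2000 cells/well in HBSS/20 mM HEPES/0.1% BSA with 2 mM IBMX. Enhancer format: compound dose-response plus fixed EC20 GLP1(9-36)NH2. Shift format: GLP1(9-36)NH2 dose-response plus 10 or 3 μM compound. 30 min at room temperature. EC50 from a 4-parameter logistic fit.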

Data set [14] deals with Sodium channel protein type 2 subunit alpha (Homo sapiens) (UniProt Q99250). Nature of the data set: Effect on Nav1.2 (unknown origin).
In data set [15] the target is T1, Glucagon-like peptide 1 receptor. As to the kind of experiment: Positive allosteric modulator activity at GLP-1R in human 1.1B4 cells in presence of EC20 level of GLP1(9-36)NH2 incubated for 30 mins by HTRF cAMP assay relative to control. Type of data set: functional, cell-based. In a few lines: as §1
Data set [16] has as its target T3, Glucagon-like peptide 1 receptor (Mus musculus). Nature of the data set: Inhibition of 15 mM glucose-mediated increase in intracellular Ca2+ level in mouse MIN6-c4 cells at 30 uM by FLIPR assay relative to control. It counts as functional, cell-based.
Data set [17] relates to Mus musculus. Nature of the data set: Suppression of blood glucose concentration in ob/ob C57Bl/6J mouse model of T2DM at 4.5 mg/kg, ip in absence of 60 mg/kg, po OATP/MRP2 inhibitor rifampicin by oral glucose-tolerance test. Type of data set: functional, organism-based. In a few lines: (§2)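 Male ob/ob mice aged 10–11 weeks, n=7, randomised on blood glucose and fasted overnight. Rifampicin 60 mg/kg p.o. 2.5 h before the oGTT, compound 30 mg/kg p.o. 1 h before, GLP1(9-36)NH2 i.p. 15 min before, each given as indicated. Glucose 2 g/kg orally. Tail-vein glucose by glucometer at 0, 15, 30, 60 and 90 min.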

The test system of data set [18] is Mus musculus. As to the kind of experiment: Suppression of blood glucose concentration in ob/ob C57Bl/6J mouse model of T2DM at 4.5 mg/kg, ip and treated with 60 mg/kg, po OATP/MRP2 inhibitor rifampicin 2.5 hrs prior to oral glucose-tolerance test. Type of data set: functional, organism-based. Put shortly:
as §2

Activity calls are given as the source filed them. The rule behind the calls is not given here.

The term Cmax denotes the maximum level reached in the sampled fluid or tissue. By Tmax is commonly meant the time at which the peak concentration occurs. In general, Emax refers to the maximal effect, on the per cent scale that the assay sets. Broadly, the EC50 is the concentration giving half of the maximal effect.

T1 sequence (P43220 whole entry): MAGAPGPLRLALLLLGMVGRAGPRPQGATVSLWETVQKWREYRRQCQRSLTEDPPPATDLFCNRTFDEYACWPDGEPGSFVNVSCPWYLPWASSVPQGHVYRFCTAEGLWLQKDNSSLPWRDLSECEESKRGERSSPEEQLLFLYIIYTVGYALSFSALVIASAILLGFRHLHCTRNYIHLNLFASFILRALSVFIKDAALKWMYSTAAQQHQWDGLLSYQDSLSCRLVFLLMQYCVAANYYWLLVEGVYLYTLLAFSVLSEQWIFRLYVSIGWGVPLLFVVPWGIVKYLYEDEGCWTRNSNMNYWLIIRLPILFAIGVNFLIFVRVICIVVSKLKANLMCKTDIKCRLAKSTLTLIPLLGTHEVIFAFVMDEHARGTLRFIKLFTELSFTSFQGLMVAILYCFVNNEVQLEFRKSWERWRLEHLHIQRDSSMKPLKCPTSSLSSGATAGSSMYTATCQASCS
Sequence of Sodium channel protein type 5 subunit alpha (Q14524 whole entry): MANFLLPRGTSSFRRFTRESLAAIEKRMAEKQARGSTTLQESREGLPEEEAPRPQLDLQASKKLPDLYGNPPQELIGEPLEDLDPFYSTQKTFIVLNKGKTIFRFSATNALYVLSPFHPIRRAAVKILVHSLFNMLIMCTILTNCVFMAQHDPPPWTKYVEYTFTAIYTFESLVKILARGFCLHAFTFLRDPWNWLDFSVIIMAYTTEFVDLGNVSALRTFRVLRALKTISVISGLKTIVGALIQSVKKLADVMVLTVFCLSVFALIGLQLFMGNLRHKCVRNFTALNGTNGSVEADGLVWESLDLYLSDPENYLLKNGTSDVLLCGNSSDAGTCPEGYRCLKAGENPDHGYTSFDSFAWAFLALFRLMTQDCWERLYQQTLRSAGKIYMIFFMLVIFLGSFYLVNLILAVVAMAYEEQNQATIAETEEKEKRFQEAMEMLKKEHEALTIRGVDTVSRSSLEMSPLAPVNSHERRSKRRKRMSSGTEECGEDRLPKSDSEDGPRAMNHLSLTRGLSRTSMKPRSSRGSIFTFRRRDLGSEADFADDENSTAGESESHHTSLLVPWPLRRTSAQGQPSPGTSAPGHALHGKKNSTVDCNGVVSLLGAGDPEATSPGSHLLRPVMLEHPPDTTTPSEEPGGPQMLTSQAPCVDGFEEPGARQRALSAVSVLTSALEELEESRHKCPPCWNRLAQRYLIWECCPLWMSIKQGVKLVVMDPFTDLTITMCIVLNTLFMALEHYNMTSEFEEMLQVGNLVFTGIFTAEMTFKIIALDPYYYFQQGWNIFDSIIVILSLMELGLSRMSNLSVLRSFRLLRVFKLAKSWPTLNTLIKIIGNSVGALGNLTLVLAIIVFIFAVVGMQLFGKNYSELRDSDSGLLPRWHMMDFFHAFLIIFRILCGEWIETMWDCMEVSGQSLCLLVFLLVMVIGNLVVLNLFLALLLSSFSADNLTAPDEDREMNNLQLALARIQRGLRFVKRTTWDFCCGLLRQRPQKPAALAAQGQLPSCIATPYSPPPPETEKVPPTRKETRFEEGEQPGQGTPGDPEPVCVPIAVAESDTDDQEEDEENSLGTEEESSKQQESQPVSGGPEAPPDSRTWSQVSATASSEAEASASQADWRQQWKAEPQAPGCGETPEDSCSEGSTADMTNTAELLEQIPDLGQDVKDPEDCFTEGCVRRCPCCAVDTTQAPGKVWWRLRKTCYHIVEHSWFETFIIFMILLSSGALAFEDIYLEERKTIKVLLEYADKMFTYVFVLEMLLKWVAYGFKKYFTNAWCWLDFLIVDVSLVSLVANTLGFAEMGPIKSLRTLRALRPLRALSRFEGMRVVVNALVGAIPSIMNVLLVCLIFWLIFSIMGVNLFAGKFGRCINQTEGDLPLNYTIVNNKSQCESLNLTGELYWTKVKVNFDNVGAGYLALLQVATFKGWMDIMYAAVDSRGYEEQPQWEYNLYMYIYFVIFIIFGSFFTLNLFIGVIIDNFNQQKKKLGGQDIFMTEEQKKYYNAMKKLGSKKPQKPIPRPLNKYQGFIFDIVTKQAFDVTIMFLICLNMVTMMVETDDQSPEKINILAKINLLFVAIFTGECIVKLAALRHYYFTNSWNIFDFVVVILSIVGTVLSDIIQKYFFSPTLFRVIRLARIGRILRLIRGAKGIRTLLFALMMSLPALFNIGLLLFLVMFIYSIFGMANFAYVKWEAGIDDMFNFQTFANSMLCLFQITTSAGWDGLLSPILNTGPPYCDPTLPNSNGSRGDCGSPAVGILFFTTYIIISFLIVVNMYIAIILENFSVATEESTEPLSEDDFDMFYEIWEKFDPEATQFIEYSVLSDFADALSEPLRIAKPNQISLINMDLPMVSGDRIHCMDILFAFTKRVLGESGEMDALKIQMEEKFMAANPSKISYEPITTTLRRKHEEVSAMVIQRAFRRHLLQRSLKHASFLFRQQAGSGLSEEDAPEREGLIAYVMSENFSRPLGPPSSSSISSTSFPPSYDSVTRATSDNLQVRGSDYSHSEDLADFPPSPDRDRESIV
Sequence of Sodium channel protein type 2 subunit alpha (Homo sapiens) (Q99250 whole entry, looked up): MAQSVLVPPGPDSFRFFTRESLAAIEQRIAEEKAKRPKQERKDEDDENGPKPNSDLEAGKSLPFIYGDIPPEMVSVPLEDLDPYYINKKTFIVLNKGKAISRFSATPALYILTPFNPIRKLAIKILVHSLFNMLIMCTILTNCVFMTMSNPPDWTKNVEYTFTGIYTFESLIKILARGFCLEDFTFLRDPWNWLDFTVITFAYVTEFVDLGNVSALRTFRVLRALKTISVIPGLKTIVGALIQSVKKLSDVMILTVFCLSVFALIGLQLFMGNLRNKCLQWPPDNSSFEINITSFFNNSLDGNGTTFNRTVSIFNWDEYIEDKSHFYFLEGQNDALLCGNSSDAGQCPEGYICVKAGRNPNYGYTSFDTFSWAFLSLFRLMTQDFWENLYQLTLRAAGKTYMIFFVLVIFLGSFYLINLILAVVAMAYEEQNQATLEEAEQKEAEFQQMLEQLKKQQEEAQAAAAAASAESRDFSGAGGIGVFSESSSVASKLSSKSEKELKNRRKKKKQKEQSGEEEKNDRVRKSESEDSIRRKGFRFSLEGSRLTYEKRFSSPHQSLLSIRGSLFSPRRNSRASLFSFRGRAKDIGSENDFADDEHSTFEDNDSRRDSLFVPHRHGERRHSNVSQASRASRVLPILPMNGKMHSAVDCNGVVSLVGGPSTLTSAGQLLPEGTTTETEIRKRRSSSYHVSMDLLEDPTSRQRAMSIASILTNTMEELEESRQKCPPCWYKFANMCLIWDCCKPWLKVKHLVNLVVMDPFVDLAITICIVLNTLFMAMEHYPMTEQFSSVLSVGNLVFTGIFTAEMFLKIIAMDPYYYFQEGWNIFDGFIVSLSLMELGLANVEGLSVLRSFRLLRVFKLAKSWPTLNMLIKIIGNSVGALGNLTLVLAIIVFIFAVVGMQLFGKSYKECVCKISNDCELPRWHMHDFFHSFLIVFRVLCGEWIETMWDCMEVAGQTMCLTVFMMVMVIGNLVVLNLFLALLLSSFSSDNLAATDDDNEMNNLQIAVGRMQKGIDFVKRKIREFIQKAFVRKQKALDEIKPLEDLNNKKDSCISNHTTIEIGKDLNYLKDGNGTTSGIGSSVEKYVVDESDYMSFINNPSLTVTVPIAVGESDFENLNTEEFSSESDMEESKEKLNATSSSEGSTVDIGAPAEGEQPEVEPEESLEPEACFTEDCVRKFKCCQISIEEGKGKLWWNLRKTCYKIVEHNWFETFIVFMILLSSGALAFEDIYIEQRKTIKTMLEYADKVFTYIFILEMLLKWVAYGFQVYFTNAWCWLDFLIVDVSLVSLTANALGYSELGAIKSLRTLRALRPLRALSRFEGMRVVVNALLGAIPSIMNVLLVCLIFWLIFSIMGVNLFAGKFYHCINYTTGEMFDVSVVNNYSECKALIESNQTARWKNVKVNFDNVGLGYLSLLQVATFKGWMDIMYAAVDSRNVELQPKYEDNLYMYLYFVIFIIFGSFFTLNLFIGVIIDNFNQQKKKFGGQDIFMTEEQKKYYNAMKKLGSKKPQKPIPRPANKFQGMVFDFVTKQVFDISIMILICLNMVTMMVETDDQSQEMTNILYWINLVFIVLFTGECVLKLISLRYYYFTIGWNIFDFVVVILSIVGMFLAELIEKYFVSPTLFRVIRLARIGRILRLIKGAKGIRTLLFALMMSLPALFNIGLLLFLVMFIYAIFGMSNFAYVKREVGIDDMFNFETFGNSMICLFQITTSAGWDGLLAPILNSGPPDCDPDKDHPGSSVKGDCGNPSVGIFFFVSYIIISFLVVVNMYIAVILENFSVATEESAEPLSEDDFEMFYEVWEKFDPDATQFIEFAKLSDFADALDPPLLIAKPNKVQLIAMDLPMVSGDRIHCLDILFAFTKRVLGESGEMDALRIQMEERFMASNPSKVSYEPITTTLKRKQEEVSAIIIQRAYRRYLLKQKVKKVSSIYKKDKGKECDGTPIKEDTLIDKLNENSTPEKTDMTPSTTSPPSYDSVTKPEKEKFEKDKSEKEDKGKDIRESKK

`CO[C@H]1/C=C/O[C@@]2(C)Oc3c(C)c(O)c4c(O)c(c(/C=N/N5CCN(C)CC5)c(O)c4c3C2=O)NC(=O)/C(C)=C\C=C\[C@H](C)[C@H](O)[C@@H](C)[C@@H](O)[C@@H](C)[C@H](OC(C)=O)[C@@H]1C` [RIFAMPIN]: the Cmax in [1] is 13 µM. The Tmax in data set [2] was 1.5 h.

Turning to `Cc1cc(-n2nc3c(c2-n2ccn(-c4ccc5c(cnn5C)c4F)c2=O)[C@H](C)N(C(=O)c2cc4cc([C@H]5CCOC(C)(C)C5)ccc4n2[C@@]2(c4noc(=O)[nH]4)C[C@@H]2C)CC3)cc(C)c1F` [ORFORGLIPRON], the Emax in data set [3] was found to be 91%; in data set [5], 100%. For the same compound, in data set [4], the EC50 came to 300 nM.

For `CC(C)(C)OC(=O)n1c2c(c3ccccc31)C[C@H]1C(=O)NC[C@@H]2N1C(=O)CC1CCC(F)(F)CC1`, the Emax in data set [3] worked out at 99%. The Ratio EC50 in data set [6] stood at 3800. Also, the result in [7] was Active. In addition, the inhibition result in data set [8] was “inactive”. For the same compound, the EC50 in data set [9] was 2670 nM; in data set [10], “Not Active”; in data set [13], 5 nM. The “fold change (FC)” value in data set [11] is “inactive”. Also, the Stability result in [12] was “Stable”. The result in [14] was Active. Further, the Emax result in data set [15] was “inactive”.

For the compound `CC1=Nc2ccc(Cl)cc2S(=O)(=O)N1`, the inhibition result in data set [16] was “Active”.

In the case of `CC[C@H](C)[C@H](NC(=O)[C@H](Cc1ccccc1)NC(=O)[C@H](CCC(=O)O)NC(=O)[C@H](CCCCN)NC(=O)[C@H](C)NC(=O)[C@H](C)NC(=O)[C@H](CCC(N)=O)NC(=O)CNC(=O)[C@H](CCC(=O)O)NC(=O)[C@H](CC(C)C)NC(=O)[C@H](Cc1ccc(O)cc1)NC(=O)[C@H](CO)NC(=O)[C@H](CO)NC(=O)[C@@H](NC(=O)[C@H](CC(=O)O)NC(=O)[C@H](CO)NC(=O)[C@@H](NC(=O)[C@H](Cc1ccccc1)NC(=O)[C@@H](NC(=O)CNC(=O)[C@@H](N)CCC(=O)O)[C@@H](C)O)[C@@H](C)O)C(C)C)C(=O)N[C@@H](C)C(=O)N[C@@H](Cc1c[nH]c2ccccc12)C(=O)N[C@@H](CC(C)C)C(=O)N[C@H](C(=O)N[C@@H](CCCCN)C(=O)NCC(=O)N[C@@H](CCCNC(=N)N)C(N)=O)C(C)C`, the result in the data set with Mus musculus [17] and in the data set on Mus musculus [18] was inactive.
